Measured values from ChEMBL document CHEMBL3351332 (J Med Chem, 2014).
pEC50, pIC50: −log10 of the molar value.

Assays:
[1] = target: T1, Cannabinoid receptor 1 (Homo sapiens, UniProt P21554); experiment: Agonist activity at human CB1 receptor stably expressed in RD-HGA16 cells assessed as calcium mobilization at 10000 nM after 15 mins by FLIPR assay relative to CP55,940; assay type: functional, cell-based
Outline: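 Cells plated at 25 000/well the day before in Ham's F12 with 10% FBS, then loaded 45 min at 37 °C with Calcium 5 dye in HBSS/20 mM HEPES/2.5 mM probenecid, pH 7.4. Vehicle pretreatment for 15 min at 37 °C; test compound added on-line, fluorescence read every 1 s over 90 s.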

[2] = target: T1, Cannabinoid receptor 1; experiment: Displacement of [3H]CP55,940 from human CB1 receptor expressed in HEK293 cells after 1 hr by scintillation counting; assay type: cell-based
[3] = target: T1, Cannabinoid receptor 1; experiment: Antagonist activity at human CB1 receptor stably expressed in RD-HGA16 cells assessed as inhibition of CP55,940-induced calcium mobilization after 15 mins by FLIPR assay; assay type: functional, cell-based
[4] = target: T1, Cannabinoid receptor 1; experiment: Displacement of [3H]CP55,940 from human CB1 receptor expressed in HEK293 cells after 1 hr by scintillation counting relative to control; assay type: cell-based
[5] = target: T2, Cannabinoid receptor 2 (Homo sapiens, UniProt P34972); experiment: Antagonist activity at human CB2 receptor stably expressed in CHO-RD-HGA16 cells assessed as inhibition of CP55,940-induced calcium mobilization at 10000 nM after 15 mins by FLIPR assay; assay type: functional, cell-based
[6] = target: T2, Cannabinoid receptor 2; experiment: Antagonist activity at human CB2 receptor stably expressed in CHO-RD-HGA16 cells assessed as inhibition of CP55,940-induced calcium mobilization after 15 mins by FLIPR assay; assay type: functional, cell-based
[7] = target: T1, Cannabinoid receptor 1; experiment: Allosteric modulation at human CB1 receptor stably expressed in RD-HGA16 cells assessed as inhibition of CP55,940-induced calcium mobilization after 15 mins by FLIPR assay; assay type: functional, cell-based
Outline: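 Cells plated the day before at 25 000/well and loaded 45 min at 37 °C with Calcium 5 dye in HBSS/20 mM HEPES/2.5 mM probenecid, pH 7.4. Fluorescence was read every 1 s for 90 s.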

T1 sequence (P21554 whole entry): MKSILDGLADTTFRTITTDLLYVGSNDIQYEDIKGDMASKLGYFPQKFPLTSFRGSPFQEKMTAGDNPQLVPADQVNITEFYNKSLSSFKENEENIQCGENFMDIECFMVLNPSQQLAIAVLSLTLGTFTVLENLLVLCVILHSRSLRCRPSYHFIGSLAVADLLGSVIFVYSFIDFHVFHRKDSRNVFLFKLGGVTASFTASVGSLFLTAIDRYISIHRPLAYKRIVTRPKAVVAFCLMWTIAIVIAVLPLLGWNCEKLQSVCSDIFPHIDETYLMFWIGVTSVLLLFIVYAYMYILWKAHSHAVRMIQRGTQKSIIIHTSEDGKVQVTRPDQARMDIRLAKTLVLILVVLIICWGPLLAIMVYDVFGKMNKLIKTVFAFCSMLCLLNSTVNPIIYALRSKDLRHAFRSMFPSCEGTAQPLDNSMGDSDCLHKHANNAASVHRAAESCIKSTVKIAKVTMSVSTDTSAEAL
T2 sequence (P34972 whole entry): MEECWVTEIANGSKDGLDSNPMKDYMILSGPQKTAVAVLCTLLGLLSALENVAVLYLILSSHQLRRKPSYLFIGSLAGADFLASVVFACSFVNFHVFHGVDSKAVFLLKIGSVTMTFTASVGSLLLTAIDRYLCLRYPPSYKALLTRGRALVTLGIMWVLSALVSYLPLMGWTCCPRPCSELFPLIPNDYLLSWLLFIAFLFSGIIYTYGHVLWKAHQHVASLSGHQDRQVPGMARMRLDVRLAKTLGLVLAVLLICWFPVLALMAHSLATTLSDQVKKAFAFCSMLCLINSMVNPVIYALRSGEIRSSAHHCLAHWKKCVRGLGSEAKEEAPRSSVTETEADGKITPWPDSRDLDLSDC

Compound: O=C(Nc1ccc(Cl)nc1)Nc1cccc(-c2cccc(N3CCCC3)n2)c1
- Activity [1]: < 15%
- pEC50 [2]: 6.39
- pIC50 [3]: 6.87
- Emax [4]: 196%
- inhibition [5]: < 35%

Compound: O=C(Nc1ccc(Cl)cc1)Nc1cccc(-c2cccc(N3CCCC3)n2)c1
- Activity [1]: 28.2%
- pIC50 [6]: < 5.00
- inhibition [3]: Dose-dependent effect
- Emax [4]: 174%

Compound: CCCNc1cccc(-c2cccc(NC(=O)Nc3ccc(Cl)cc3)c2)n1
- Activity [1]: 19.6%
- pIC50 [3]: 6.51
- inhibition [5]: < 35%

Compound: O=C(Nc1ccc(Cl)cc1)Nc1cccc(-c2cccc(NC3CCCC3)n2)c1
- Activity [1]: 35%
- pIC50 [6]: < 5.00
- pIC50 [3]: 6.30

Compound: CCNc1cccc(-c2cccc(NC(=O)Nc3ccc(Cl)cc3)c2)n1
- Activity [1]: < 15%
- pIC50 [3]: 6.74
- inhibition [5]: < 35%

Compound: CN(C)c1ccc(NC(=O)Nc2cccc(-c3cccc(N4CCCC4)n3)c2)cc1
- Activity [1]: < 15%
- pIC50 [3]: 5.79
- inhibition [5]: < 35%

Compound: Cc1cccc(C)c1NC(=O)Nc1cccc(-c2cccc(N3CCCC3)n2)c1
- Activity [1]: < 15%
- pIC50 [3]: < 5.00
- inhibition [5]: < 35%

Compound: CCCN(C)c1cccc(-c2cccc(NC(=O)Nc3ccc(Cl)cc3)c2)n1
- Activity [1]: < 15%
- pIC50 [3]: 6.81
- inhibition [5]: < 35%

Compound: O=C(Nc1cccc(-c2cccc(N3CCCC3)n2)c1)Nc1cccc2ccccc12
- Activity [1]: < 15%
- pIC50 [3]: < 5.00
- inhibition [5]: < 35%

Compound: O=C(Nc1cc(Cl)cc(Cl)c1)Nc1cccc(-c2cccc(N3CCCC3)n2)c1
- Activity [1]: 22.2%
- pIC50 [6]: < 5.00
- pIC50 [3]: 6.15

Compound: O=C(Nc1ccc(F)cc1)Nc1cccc(-c2cccc(N3CCCC3)n2)c1
- Activity [1]: 23.2%
- pEC50 [2]: 6.68
- pIC50 [3]: 7.49
- Emax [4]: 172%
- inhibition [5]: < 35%

Compound: O=C(Nc1ccc(Br)cc1)Nc1cccc(-c2cccc(N3CCCC3)n2)c1
- Activity [1]: < 15%
- pIC50 [3]: 7.01
- inhibition [5]: < 35%

Compound: O=C(Nc1cccc(-c2cccc(N3CCCC3)n2)c1)Nc1ccc2c(c1)OCO2
- Activity [1]: < 15%
- pIC50 [3]: 6.51
- inhibition [5]: < 35%

Compound: CCc1c(C(=O)NCCc2ccc(N3CCCCC3)cc2)[nH]c2ccc(Cl)cc12
- inhibition [3]: Dose-dependent effect

Compound: Cc1cc(C)cc(NC(=O)Nc2cccc(-c3cccc(N4CCCC4)n3)c2)c1
- Activity [1]: < 15%
- pIC50 [3]: 5.73
- inhibition [5]: < 35%

Compound: CCCCNc1cccc(-c2cccc(NC(=O)Nc3ccc(Cl)cc3)c2)n1
- Activity [1]: 26.5%
- pEC50 [2]: 5.82
- pIC50 [3]: 7.03
- Emax [4]: 161%
- inhibition [5]: < 35%

Compound: CN(C)c1cccc(-c2cccc(NC(=O)Nc3ccc(Cl)cc3)c2)n1
- Activity [7]: Dose-dependent effect
- Activity [1]: < 15%
- pEC50 [2]: 6.18
- pIC50 [3]: 7.56
- Emax [4]: 184%
- inhibition [5]: < 35%

Compound: O=C(Nc1ccccc1)Nc1cccc(-c2cccc(N3CCCC3)n2)c1
- Activity [1]: < 15%
- pIC50 [3]: 6.78
- inhibition [5]: < 35%

Compound: O=C(Nc1cccc(-c2cccc(N3CCCC3)n2)c1)Nc1ccc(Cl)c(Cl)c1
- Activity [1]: < 15%
- pIC50 [6]: < 5.00
- pIC50 [3]: 6.79

Compound: O=C(Nc1ccc([N+](=O)[O-])cc1)Nc1cccc(-c2cccc(N3CCCC3)n2)c1
- Activity [1]: 27.9%
- pIC50 [3]: 7.00
- inhibition [5]: < 35%

Compound: O=C(Nc1cccc(Cl)c1)Nc1cccc(-c2cccc(N3CCCC3)n2)c1
- Activity [1]: 19.6%
- pIC50 [3]: 6.64
- inhibition [5]: < 35%

Compound: CCc1ccccc1NC(=O)Nc1cccc(-c2cccc(N3CCCC3)n2)c1
- Activity [1]: < 15%
- pIC50 [3]: < 5.00
- inhibition [5]: < 35%

Compound: CCCCCCNc1cccc(-c2cccc(NC(=O)Nc3ccc(Cl)cc3)c2)n1
- Activity [1]: < 15%
- pIC50 [3]: 5.87
- inhibition [5]: < 35%

Compound: CC(C)c1ccccc1NC(=O)Nc1cccc(-c2cccc(N3CCCC3)n2)c1
- Activity [1]: < 15%
- pIC50 [3]: < 5.00
- inhibition [5]: < 35%

Compound: CCCN(CCC)c1cccc(-c2cccc(NC(=O)Nc3ccc(Cl)cc3)c2)n1
- Activity [1]: 29%
- pIC50 [3]: 6.43
- inhibition [5]: < 35%

Compound: Cc1ccc(NC(=O)Nc2cccc(-c3cccc(N4CCCC4)n3)c2)cc1
- Activity [1]: < 15%
- pIC50 [3]: 6.69
- inhibition [5]: < 35%

Compound: CCCCCNc1cccc(-c2cccc(NC(=O)Nc3ccc(Cl)cc3)c2)n1
- Activity [1]: < 15%
- pIC50 [3]: 6.06
- inhibition [5]: < 35%

Compound: O=C(Nc1cccc(-c2cccc(N3CCCC3)n2)c1)Nc1ccc2ccccc2c1
- Activity [1]: < 15%
- pIC50 [3]: 6.05
- inhibition [5]: < 35%

Compound: CCCCN(C)c1cccc(-c2cccc(NC(=O)Nc3ccc(Cl)cc3)c2)n1
- Activity [1]: 22.1%
- pIC50 [3]: 6.98
- inhibition [5]: < 35%

Compound: COc1cc(NC(=O)Nc2cccc(-c3cccc(N4CCCC4)n3)c2)cc(OC)c1OC
- Activity [1]: < 15%
- pIC50 [6]: < 5.00
- pIC50 [3]: < 5.00

Compound: COc1ccc(NC(=O)Nc2cccc(-c3cccc(N4CCCC4)n3)c2)cc1
- Activity [1]: < 15%
- pIC50 [3]: 6.72
- inhibition [5]: < 35%

Compound: CC(=O)Nc1cccc(-c2cccc(NC(=O)Nc3ccc(Cl)cc3)c2)n1
- Activity [1]: 47%
- pIC50 [6]: 5.29
- pIC50 [3]: 6.60

Compound: O=C(Nc1ccc(Cl)cc1)Nc1cccc(-c2cccc(N3CCCCC3)n2)c1
- Activity [1]: 35%
- pIC50 [6]: < 5.00
- pIC50 [3]: 7.02
- Emax [4]: 132%

Compound: CNc1cccc(-c2cccc(NC(=O)Nc3ccc(Cl)cc3)c2)n1
- Activity [1]: < 15%
- pIC50 [3]: 6.50
- inhibition [5]: < 35%

Compound: CCN(C)c1cccc(-c2cccc(NC(=O)Nc3ccc(Cl)cc3)c2)n1
- Activity [1]: < 15%
- pIC50 [3]: 7.27
- inhibition [5]: < 35%

Compound: CCN(CC)c1cccc(-c2cccc(NC(=O)Nc3ccc(Cl)cc3)c2)n1
- Activity [1]: < 15%
- pIC50 [3]: 6.90
- inhibition [5]: < 35%

Compound: CCCCN(CCCC)c1cccc(-c2cccc(NC(=O)Nc3ccc(Cl)cc3)c2)n1
- Activity [1]: < 15%
- pIC50 [3]: 6.16
- inhibition [5]: < 35%

Compound: N#Cc1ccc(NC(=O)Nc2cccc(-c3cccc(N4CCCC4)n3)c2)cc1
- Activity [7]: Dose-dependent effect
- Activity [1]: 30%
- pEC50 [2]: 7.26
- pIC50 [6]: < 5.00
- pIC50 [3]: 7.48
- Emax [4]: 172%
